The record followed here is ChEMBL document CHEMBL1158557, “In vitro TRPV1 activity of piperine derived amides” (Bioorg Med Chem, 2010).

In experiment [1] the target is T1, Transient receptor potential cation channel subfamily V member 1 (Homo sapiens, UniProt Q8NER1). The experiment can be described thus: Antagonist activity at human TRPV1 expressed in tetracycline-stimulated HEK293 cells assessed as inhibition of capsaicin-induced intracellular calcium levels by fluorimetric assay relative to control. Format: functional, cell-based.

Experiment [2] has as its target T1, Transient receptor potential cation channel subfamily V member 1. Briefly: Antagonist activity at human TRPV1 expressed in tetracycline-stimulated HEK293 cells assessed as inhibition of capsaicin-induced intracellular calcium levels by fluorimetric assay. Format: functional, cell-based.
Experiment [3] has the same target. Briefly: Agonist activity at human TRPV1 expressed in tetracycline-stimulated HEK293 cells assessed as increase in intracellular calcium levels by fluorimetric assay relative to control. In kind it is functional, cell-based. Summed up: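 Tetracycline induction (0.1 µg/mL, 16–24 h) of HEK T-REx hTRPV1 cells, then Fluo-4/AM loading (1 µM, with probenecid 2 mM, 1 h, 37 °C) and a 30 min rest in HEPES buffer pH 7.4. Screening at 100 µM, then full concentration–response for compounds above 50%. Ex 488/em 520 nm, 22–24 °C, triplicate wells.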

Experiment [4] shares this target. Briefly: Agonist activity at human TRPV1 expressed in tetracycline-stimulated HEK293 cells assessed as increase in intracellular calcium levels by fluorimetric assay. Format: functional, cell-based. (In general: Calcium assays in cells follow changes in intracellular calcium, usually with a dye or a luminescent sensor.)
Experiment [5] shares this target. The experiment can be described thus: Agonist activity at human TRPV1 expressed in HEK293 cells assessed as increase in intracellular calcium levels by fluorimetric assay without tetracycline-stimulation. In kind it is functional, cell-based. Summed up:
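Non-induced HEK T-REx hTRPV1 cells (no tetracycline) loaded with Fluo-4/AM 1 µM plus probenecid 2 mM for 1 h at 37 °C, then equilibrated 30 min in HEPES buffer pH 7.4. Compounds at 100 µM (10 µM where solubility poor), DMSO ≤0.1%. Fluorescence read at 488/520 nm, 22–24 °C, triplicate wells. Response given as % of 1 µM ionomycin; n = 4–6.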

Experiment [6] shares this target. Briefly: Displacement of [3H]resiniferatoxin from human TRPV1.

Active and inactive are the calls of the source. No cut-off for these calls is given here.

T1 sequence (Q8NER1 whole entry): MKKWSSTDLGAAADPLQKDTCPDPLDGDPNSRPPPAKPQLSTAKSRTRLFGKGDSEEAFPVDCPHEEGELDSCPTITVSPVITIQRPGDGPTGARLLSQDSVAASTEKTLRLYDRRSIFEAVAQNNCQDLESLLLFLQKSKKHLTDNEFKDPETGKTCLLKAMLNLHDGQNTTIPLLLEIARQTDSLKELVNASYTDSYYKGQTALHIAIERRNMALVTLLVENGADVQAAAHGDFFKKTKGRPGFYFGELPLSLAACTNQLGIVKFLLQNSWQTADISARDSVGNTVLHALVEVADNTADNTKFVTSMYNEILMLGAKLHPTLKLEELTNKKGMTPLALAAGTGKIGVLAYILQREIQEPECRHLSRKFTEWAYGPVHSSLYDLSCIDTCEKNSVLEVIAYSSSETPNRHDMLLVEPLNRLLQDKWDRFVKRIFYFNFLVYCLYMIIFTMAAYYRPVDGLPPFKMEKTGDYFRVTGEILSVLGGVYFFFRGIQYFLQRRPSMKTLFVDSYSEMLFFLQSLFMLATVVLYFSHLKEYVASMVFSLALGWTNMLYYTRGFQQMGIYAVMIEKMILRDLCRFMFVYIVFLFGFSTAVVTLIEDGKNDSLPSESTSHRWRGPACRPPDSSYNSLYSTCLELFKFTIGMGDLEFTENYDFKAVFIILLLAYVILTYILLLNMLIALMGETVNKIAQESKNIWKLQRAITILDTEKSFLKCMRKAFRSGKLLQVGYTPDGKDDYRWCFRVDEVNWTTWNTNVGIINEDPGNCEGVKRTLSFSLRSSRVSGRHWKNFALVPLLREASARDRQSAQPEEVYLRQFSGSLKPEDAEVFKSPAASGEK

For orientation: Emax means the greatest response seen or fitted, relative to the assay's reference. What is called EC50 is the midpoint of the concentration-response curve. On to `O=C(/C=C/C=C/c1ccc2c(c1)OCO2)Nc1ccc(Cl)cc1`, for which the Emax in experiment [1] was 94%. In experiment [2], the 50% effective concentration (EC50) was 10 nM.

As for `COc1cc(/C=C/C(=O)N2CCCCC2)ccc1O`, the Emax in experiment [1] turned out to be 93%. Also, the EC50 in experiment [2] was 2 nM.

As for `COc1cc(/C=C/C(=O)N2CCSCC2)ccc1O`, the Emax in experiment [1] was 93%. For the same compound, the EC50 in experiment [2] was 2.51 nM.

With `COc1cc(/C=C/C(=O)NCC(C)C)ccc1O`, the Emax in experiment [1] was determined as 94%. The concentration giving a half-maximal response (EC50) in experiment [2] was 6.31 nM.

With `COc1cc(/C=C/C(=O)N2CCOCC2)ccc1O`, the Emax in experiment [1] worked out at 92%. In addition, the concentration giving a half-maximal response (EC50) in experiment [2] is 2.51 nM.

Turning to `O=C(/C=C/C=C/c1ccc2c(c1)OCO2)N1CCOCC1`, the Emax in experiment [3] came to 93%. In addition, the EC50 in experiment [4] was 2510 nM. For the same compound, in experiment [5], the outcome was inactive.

`COc1cc(CNC(=O)CCCC/C=C/C(C)C)ccc1O`: in experiment [3], the maximal effect (Emax) came out at 97%.

With `Oc1cc2c(cc1O)CN(C(=S)NCCc1ccc(Cl)cc1)CCC2` [CAPSAZEPINE], the Emax in experiment [1] is 92%. Also, in experiment [2], the EC50 was 2510 nM.

On to `O=C(/C=C/c1ccc2c(c1)OCO2)N1CCCCC1` [ILEPCIMIDE], for which the maximal response (Emax) in experiment [3] stood at 66%. In addition, in experiment [4], the 50% effective concentration (EC50) is 20000 nM. In addition, the outcome in experiment [5] was inactive.

Consider `O=C(/C=C/CCc1ccc2c(c1)OCO2)N1CCCCC1` [PIPERANINE], for which the Emax in experiment [3] stood at 88%. In experiment [4], the 50% effective concentration (EC50) is 3980 nM. Besides, the result in experiment [5] was inactive.

For the compound `O=C(/C=C/C=C/c1ccc2c(c1)OCO2)N1CCCCC1` [PIPERINE], the result in experiment [6] and in experiment [5] was inactive. The Emax in experiment [3] was 91%. For the same compound, the EC50 in experiment [4] is 3160 nM.

Take `CC(C)CNC(=O)/C=C/C=C/c1ccc2c(c1)OCO2` [PIPERLONGUMININE]: the maximal effect (Emax) in experiment [1] came out at 94%. Further, the 50% effective concentration (EC50) in experiment [2] is 6.31 nM.

Take `O=C(CCCCc1ccc2c(c1)OCO2)N1CCCCC1` [TETRAHYDROPIPERINE]: the Emax in experiment [3] was found to be 90%. Also, in experiment [4], the EC50 was 6310 nM. The outcome in experiment [5] was inactive.
